The values below come from PMC11564564 (Scientific Reports, 2024).

Converted amounts (≈) assume the structure as drawn.

The subject of one data set is ESBL-producing E. coli. Briefly: MIC by serial dilution, ESBL E. coli. The class given is cell-based. The conditions noted are these: Escherichia coli, read-out: Minimum inhibitory concentration (MIC), E. coli. Summed up: (§1)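 MIC was set by serial dilution of test compound, with three replicates per concentration. Strains were clinical E. coli, K. pneumoniae and P. aeruginosa isolates, identified biochemically and confirmed as ESBL producers by double disc synergy test (ceftazidime and cefotaxime discs 20 mm from amoxicillin/clavulanate on Mueller Hinton agar, 37 °C, 18–20 h).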

In data set [1] the test system is ESBL-producing K. pneumoniae. Kind of data set: MIC by serial dilution, ESBL K. pneumoniae. It is filed as cell-based. Conditions: Klebsiella pneumoniae, read-out: Minimum inhibitory concentration (MIC), K. pneumoniae. A digest of the protocol:
(§2)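 Bacterial isolates were confirmed ESBL-positive by double disc synergy test. For that test, a 0.5 McFarland suspension was swabbed onto Mueller Hinton agar, and ceftazidime and cefotaxime (30 μg) discs were placed 20 mm from an amoxicillin/clavulanate (30 μg) disc. Plates were incubated at 37 °C for 18-20 h, and an enhanced zone indicated ESBL. Test compounds were dissolved in appropriate solvents, and MIC was determined by serial dilution, three replicates per concentration.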

Data set [2] has as its system ESBL-producing P. aeruginosa. Briefly: MIC by serial dilution, ESBL P. aeruginosa. The class given is cell-based. Conditions: Pseudomonas aeruginosa, read-out: Minimum inhibitory concentration (MIC), P. aeruginosa. Summed up: as §2
A further data set has as its system human red blood cells. Kind of data set: Hemolytic. The class given is cell-based. The conditions noted are these: Erythrocyte, 1 h, read-out: IC50, Human RBC's. Summed up: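 Blood from a healthy donor was collected in EDTA. RBCs were pelleted at 14,000 rpm for 5 min, and 200 µL of pellet was resuspended in 9.8 mL PBS, pH 7.2. 100 µL suspension plus 100 µL test solution (200–1 µg/mL) were incubated 1 h at 35 °C, then spun at 10,000 rpm for 10 min. Supernatant haemoglobin was read at 540 nm. Triton X-100 and PBS defined 100% and 0% hemolysis.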

A further data set in a line: Brine shrimp lethality. Conditions: Artemia salina (brine shrimp), in vivo. Summed up:
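Artemia salina eggs were hatched for 24 h in aerated, lit salt water (27 g table salt per 3 L). Ten nauplii went into each tube with test compound at 1–200 µg/mL in 300 µL total. After 24 h, survivors were counted under a magnifier and percent mortality calculated. IC50 came from Finney analysis.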

A short description of another data set: Solubility in DMSO. The class given is physicochemical.
Data set [3] concerns ESBL-producing strains (E. coli, K. pneumoniae, and P. aeruginosa). Briefly: MIC, summary across ESBL-producing strains. It is filed as cell-based. Summed up:
as §1

A further data set has as its system tuberculosis. Conditions: cited from earlier work.

A word on the IC50: it is the concentration at which inhibition is half-maximal. On to `COc1cc(C=Nc2ccc([N+](=O)[O-])cc2)ccc1O` [SB-1, 2-Methoxy-4-((4-nitrophenylimino)methyl)phenol], for which the MIC (in the data set with ESBL-producing E. coli; in data set [1]; in data set [2]; in data set [3]) was 125 mg/L (≈ 459 µM) each time. Further, in the data set with human red blood cells, the IC50 was above 200 mg/L. Further, the IC50 at 24 h in the data set “Brine shrimp lethality” was determined as 50.5 mg/L (≈ 185 µM). Also, in the data set “Solubility in DMSO”, the “Solubility in DMSO” value is reported as “Soluble in DMSO”.
As to `COc1cc(C=Nc2ccccc2Br)ccc1O` [SB-2, 4-((2-Bromophenylimino)methyl)-2-methoxyphenol], the MIC (in the data set on ESBL-producing E. coli; in data set [1]; in data set [2]; in data set [3]) was 250 mg/L (≈ 817 µM) each time. Besides, the “Solubility in DMSO” value in “Solubility in DMSO” was “Soluble in DMSO”.
Take `COc1cc(C=Nc2ccc(C)cc2Cl)ccc1O` [SB-3, 4-((2-Chloro-4-methylphenylimino)methyl)-2-methoxyphenol]: the MIC (in the data set with ESBL-producing E. coli; in data set [1]; in data set [2]; in data set [3]) was 125 mg/L (≈ 453 µM) in each case. For the same compound, in the data set on human red blood cells, the IC50 was above 200 mg/L. The “Solubility in DMSO” value in “Solubility in DMSO” is “Soluble in DMSO”.
`COc1cc(C=Nc2cccc(O)c2)ccc1O` [SB-4, 4-((3-Hydroxyphenylimino)methyl)-2-methoxyphenol]: the MIC (in the data set with ESBL-producing E. coli; in data set [1]; in data set [2]; in data set [3]) was 125 mg/L (≈ 514 µM) each time. For the same compound, the “Solubility in DMSO” value in “Solubility in DMSO” is “Soluble in DMSO”.
With `COc1cc(C=Nc2ccc(Cl)cc2Cl)ccc1O` [SB-5, 4-((2,4-Dichlorophenylimino)methyl)-2-methoxyphenol], the MIC (in the data set on ESBL-producing E. coli; in data set [1]; in data set [2]; in data set [3]) was 125 mg/L (≈ 422 µM) each time. Besides, the IC50 in the data set with human red blood cells was above 200 mg/L. Further, half-maximal inhibition in the data set “Brine shrimp lethality” (IC50 at 24 h) required 45.7 mg/L (≈ 154 µM). Further, the “Solubility in DMSO” value in the data set “Solubility in DMSO” is “Soluble in DMSO”.
Turning to `[H]/N=C(/N)N[C@H]1[C@H](O)[C@@H](O)[C@H](O[C@@H]2O[C@@H](C)[C@](O)(C=O)[C@H]2O[C@@H]2O[C@@H](CO)[C@H](O)[C@@H](O)[C@@H]2NC)[C@@H](N/C(N)=N\[H])[C@@H]1O` [streptomycin], the “MIC, antituberculosis activity” value in the data set on tuberculosis is 10.7 µM (≈ 6.22 µg/mL).
